Results taken from ChEMBL document CHEMBL2417486, “Exploring natural product chemistry and biology with multicomponent reactions. 5. Discovery of a novel tubulin-targeting scaffold derived from the rigidin family of marine alkaloids” (J Med Chem, 2013).
Values after ≈ are worked out from the molar mass of the structure shown. Active and inactive are the calls of the source. The rule behind the calls is not given here.

Assays:
HeLa [1] = assay: Growth inhibition of human HeLa cells after 48 hrs by MTT assay; format: functional
Summary of the method: (§1)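 Cells seeded at 4 × 10^3 per well, grown 24 h, then treated 48 h at 0.004–100 µM from 100 or 25 mM DMSO stocks. Controls were 0.1% DMSO and phenyl arsine oxide. MTT (5 mg/mL) added for 2 h, formazan dissolved in DMSO, A490 read. […] HeLa/MCF-7 in DMEM, MES-SA lines in RPMI-1640, all with 10% FBS.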

MCF7 = assay: Growth inhibition of human MCF7 cells after 48 hrs by MTT assay; format: functional; conditions: MCF7, 48 h; summary of the method: as §1
[2] = biological target: T1, Tubulin beta (Homo sapiens) (UniProt P68371+Q9H4B7+Q13509+P04350+Q3ZCM7+P07437+Q13885+Q9BVA1+Q9BUF5+A6NNZ2); assay: Inhibition of [3H] radiolabelled colchicine binding to tubulin beta (unknown origin) at 1 uM by DEAE-cellulose filter method; format: protein assay
[3] = biological target: T1, Tubulin beta (Homo sapiens); assay: Inhibition of [3H] radiolabelled colchicine binding to tubulin beta (unknown origin) at 5 uM by DEAE-cellulose filter method; format: protein assay
[4] = Aqueous solubility of the compound by spectrophotometric analysis; format: physicochemical
Summary of the method: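 Compound dispersed in ultrapure water at >0.5 mg/mL; supernatant centrifuged repeatedly until no pellet remained, then diluted 1:2 (solution:DMSO). Concentration read from absorbance at peak 335–336 nm against a calibration line made in 1:2 water/DMSO, and corrected for the DMSO dilution.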

UMSCC22B = assay: Growth inhibition of human UM-SCC-22B cells after 48 hrs by MTT assay; format: functional
[5] = Growth inhibition of human UM-SCC-10B cells after 48 hrs by MTT assay; format: functional
[6] = Growth inhibition of human Hs683 cells after 48 hrs by MTT assay; format: functional; conditions: Hs 683, 48 h
A549 = assay: Growth inhibition of human A549 cells after 48 hrs by MTT assay; format: functional; conditions: A549, 48 h
[7] = Growth inhibition of human UM-SCC-10A cells after 48 hrs by MTT assay; format: functional; conditions: UMSCC-10A
B16-F10 = assay: Growth inhibition of mouse B16F10 cells after 48 hrs by MTT assay; format: functional; conditions: B16-F10, 48 h
HeLa [8] = assay: Cell cycle arrest in human HeLa cells assessed as accumulation at G2/M phase at 1 uM after 32 hrs using Vybrant Orange staining by flow cytometry relative to control; format: functional, cell-based
Summary of the method: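 HeLa cells at 70–80% confluence were seeded at 2 × 10^5 per well in DMEM/10% FBS with penicillin G and streptomycin, left to adhere overnight, then treated at 1 µM for 32 h (0.1% DMSO control). Washed, trypsinized, stained 30 min at 37 °C with 10 µM Vybrant Orange in medium, then analysed by flow cytometry for DNA content.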

[9] = Growth inhibition of human U373 cells after 48 hrs by MTT assay; format: functional, U-373MG ATCC; conditions: U373 MG
[10] = Growth inhibition of human UM-SCC-22A cells after 48 hrs by MTT assay; format: functional
SK-MEL-28 = assay: Growth inhibition of human SK-MEL-28 cells after 48 hrs by MTT assay; format: functional; conditions: SK-MEL-28, 48 h

| SMILES | GI50 (HeLa [1]) [µM] | GI50 (MCF7) [µM] | other results |
| --- | --- | --- | --- |
| COc1ccc(C(=O)c2[nH]c3ncnc(-c4ccc(OC)cc4)c3c2-c2ccc(OC)cc2)cc1 | 20 | 8 | – |
| COc1cc(-c2c(C(=O)c3ccccc3)[nH]c3[nH]cnc(=O)c23)cc(OC)c1OC | 48 | 33 | – |
| COc1cc(-c2c(C(=O)c3ccc(O)cc3)[nH]c3[nH]cnc(=O)c23)ccc1O | 5 | 3 | – |
| Cc1ccc(-c2ncnc3[nH]c(C(=O)c4ccccc4)c(-c4cc(Br)cc(Br)c4)c23)cc1 | 9 | 7 | – |
| Nc1ncnc2[nH]c(C(=O)c3ccccc3)c(-c3ccccc3)c12 | 4.4 | 3.9 | – |
| O=C(c1ccc(O)cc1)c1[nH]c2[nH]cnc(=O)c2c1-c1ccccc1 | 0.4 | 0.3 | – |
| O=C(c1ccccc1)c1[nH]c2[nH]cnc(=O)c2c1-c1cccc(Br)n1 | 0.15 | 0.135 | – |
| O=C(c1ccc(OCc2ccccc2)cc1)c1[nH]c2[nH]cnc(=O)c2c1-c1ccccc1 | 0.045 | 0.053 | – |
| O=C(c1ccccc1)c1[nH]c2[nH]cnc(=O)c2c1-c1cccnc1 | 0.88 | 1.26 | – |
| O=C(c1ccccc1)c1[nH]c2[nH]c(=O)[nH]c(=O)c2c1-c1cc(Br)cc(Br)c1 | 71 | 47 | – |
| COc1ccc(/C=C\c2cc(OC)c(OC)c(OC)c2)cc1O | – | – | inhibition [2]: 89%; inhibition [3]: 99% |
| O=C(c1ccccc1)c1[nH]c2[nH]cnc(=O)c2c1-c1cccc(F)c1 | 0.065 | 0.07 | solubility [4]: 65 µM (≈ 21.7 µg/mL) |
| COc1cc(C(=O)c2[nH]c3[nH]c(=O)[nH]c(=O)c3c2-c2ccc(O)c(OC)c2)ccc1O | > 100 | > 100 | – |
| COc1ccc(C(=O)c2[nH]c3[nH]cnc(=O)c3c2-c2cc(Br)cc(Br)c2)cc1 | 0.3 | 0.11 | – |
| COc1ccc(C(=O)c2[nH]c3[nH]cnc(=O)c3c2-c2cc(OC)c(OC)c(OC)c2)cc1 | > 100 | 7 | – |
| O=C(c1ccc(O)cc1)c1[nH]c2[nH]cnc(=O)c2c1-c1ccc(O)cc1 | 4 | 2.8 | – |
| O=C(c1ccc(O)cc1)c1[nH]c2[nH]c(=O)[nH]c(=O)c2c1-c1ccc(O)cc1 | > 100 | > 100 | – |
| COc1cc(-c2c(C(=O)c3ccc(F)cc3)[nH]c3[nH]c(=O)[nH]c(=O)c23)cc(OC)c1OC | > 100 | > 100 | – |
| Nc1ncnc2[nH]c(C(=O)c3ccccc3)c(-c3cncc(Br)c3)c12 | > 100 | > 100 | – |
| O=C(c1ccccc1)c1[nH]c2ncnc(-c3ccccc3)c2c1-c1cc(Br)cc(Br)c1 | 18 | 10 | – |
| COc1ccc(-c2c(C(=O)c3ccccc3)[nH]c3ncnc(-c4ccccc4)c23)cc1 | 70 | 75 | – |

More lines, main results first:

| GI50 (HeLa [1]) [µM] | GI50 (MCF7) [µM] | SMILES | other results |
| --- | --- | --- | --- |
| 0.1 | 0.06 | O=C(c1ccccc1)c1[nH]c2[nH]cnc(=O)c2c1-c1cccc(Cl)c1 | – |
| > 100 | > 100 | N#Cc1cccc(-c2c(C(=O)c3ccc(OCc4ccccc4)cc3)[nH]c3ncnc(N)c23)c1 | – |
| 28 | 15 | Nc1ncnc2[nH]c(C(=O)c3ccccc3)c(-c3cccs3)c12 | – |
| 80 | 14 | COc1ccc(-c2c(C(=O)c3ccccc3)[nH]c3[nH]c(=O)[nH]c(=O)c23)cc1 | – |
| 0.3 | 0.26 | O=C(c1ccc(O)cc1)c1[nH]c2[nH]cnc(=O)c2c1-c1cc(Br)cc(Br)c1 | – |
| 0.13 | 0.06 | O=C(c1ccccc1)c1[nH]c2[nH]cnc(=O)c2c1-c1cccc(Br)c1 | – |
| > 100 | > 100 | COc1cc(C(=O)c2[nH]c3[nH]c(=O)[nH]c(=O)c3c2-c2cc(OC)c(OC)c(OC)c2)ccc1OCc1ccccc1 | – |
| 0.2 | 0.15 | O=C(c1ccccc1)c1[nH]c2[nH]cnc(=O)c2c1-c1cccc(I)c1 | – |
| 6.3 | 0.8 | O=C(c1ccc(F)cc1)c1[nH]c2[nH]cnc(=O)c2c1-c1cc(Br)cc(Br)c1 | – |
| 2.2 | 0.6 | O=C(c1ccc(Br)cc1)c1[nH]c2[nH]cnc(=O)c2c1-c1cc(Br)cc(Br)c1 | – |
| 8.2 | 40 | COc1cc(-c2c(C(=O)c3ccccc3)[nH]c3[nH]cnc(=O)c23)cc(I)c1OC | – |
| 0.86 | 1.09 | O=C(c1ccccc1)c1[nH]c2[nH]cnc(=O)c2c1-c1cccc(O)c1 | – |
| > 100 | > 100 | COc1cc(-c2c(C(=O)c3ccc(Br)cc3)[nH]c3[nH]c(=O)[nH]c(=O)c23)cc(OC)c1OC | – |
| > 100 | > 100 | COc1cc(-c2c(C(=O)c3ccc(O)cc3)[nH]c3[nH]c(=O)[nH]c(=O)c23)ccc1O | – |
| > 100 | > 100 | COc1ccc(C(=O)c2[nH]c3[nH]c(=O)[nH]c(=O)c3c2-c2ccc(OC)cc2)cc1 | – |
| 0.19 | 0.25 | N#Cc1cccc(-c2c(C(=O)c3ccccc3)[nH]c3[nH]cnc(=O)c23)c1 | – |
| 45 | 51 | O=C(c1ccccc1)c1[nH]c2ncnc(-c3ccccc3)c2c1-c1cccnc1 | – |
| > 100 | > 100 | Nc1ncnc2[nH]c(C(=O)c3ccccc3)c(-c3c(Cl)cccc3Cl)c12 | – |
| > 100 | > 100 | Nc1ncnc2[nH]c(C(=O)c3ccccc3)c(-c3cc(Br)cc(Br)c3)c12 | – |
| > 100 | > 100 | COc1cc(C(=O)c2[nH]c3[nH]c(=O)[nH]c(=O)c3c2-c2ccc(O)cc2)ccc1O | – |
| 0.08 | 0.087 | O=C(c1ccccc1)c1[nH]c2[nH]cnc(=O)c2c1-c1cncc(Br)c1 | GI50 (UMSCC22B): 0.02 µM; GI50 [5]: 0.13 µM; GI50 [6]: 0.02 µM; GI50 (A549): 0.02 µM; GI50 [7]: 0.09 µM; GI50 (B16-F10): 0.04 µM; solubility [4]: 30 µM (≈ 11.9 µg/mL); Activity (HeLa [8]): Active; GI50 [9]: 0.03 µM; GI50 [10]: 0.12 µM; GI50 (SK-MEL-28): 0.02 µM |
| 43 | 56 | O=C(c1ccccc1)c1[nH]c2[nH]cnc(=O)c2c1-c1cc(Br)cs1 | – |
| > 100 | > 100 | O=C(c1ccccc1)c1[nH]c2[nH]c(=S)[nH]c(=S)c2c1-c1cc(Br)cc(Br)c1 | – |
| 0.4 | 0.31 | O=C(c1ccc(OCc2ccccc2)cc1)c1[nH]c2[nH]cnc(=O)c2c1-c1cc(Br)cc(Br)c1 | – |
| 4.9 | 2.2 | O=C(c1ccccc1)c1[nH]c2[nH]cnc(=O)c2c1-c1c(Cl)cccc1Cl | – |
| 7.1 | 10 | COc1cc(-c2c(C(=O)c3ccccc3)[nH]c3[nH]cnc(=O)c23)cc(Br)c1OC | – |
